Source: ChEMBL document CHEMBL3792341, “Substituted quinazolinones as kinase inhibitors endowed with anti-fibrotic properties” (Eur J Med Chem, 2016)
Active and inactive are the calls of the source. No cut-off for these calls is given here.

Columns and labels:
[1] = Reduction of COL1A1 mRNA expression in healthy human ISEMF at 1 uM by RT-PCR analysis; type: functional
Procedure, shortened: (§1)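 HSCs or ISEMFs were treated with compound for 24 h. Total RNA was extracted and DNase I-treated, then used for quantitative PCR of the target transcript. Values were normalized to 18S rRNA and relative change was calculated by the ΔΔCT method. Triplicate per isolated cell batch.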

[2] = target: Vascular endothelial growth factor receptor 2 (Homo sapiens) (UniProt P35968); assay: Inhibition of human KDR using […] as substrate at 1 uM measured after 20 mins at 30 degC by liquid scintillation counting method in presence of [gamma-32P]-ATP
Chain of Vascular endothelial growth factor receptor 2 (Homo sapiens) (P35968 whole entry): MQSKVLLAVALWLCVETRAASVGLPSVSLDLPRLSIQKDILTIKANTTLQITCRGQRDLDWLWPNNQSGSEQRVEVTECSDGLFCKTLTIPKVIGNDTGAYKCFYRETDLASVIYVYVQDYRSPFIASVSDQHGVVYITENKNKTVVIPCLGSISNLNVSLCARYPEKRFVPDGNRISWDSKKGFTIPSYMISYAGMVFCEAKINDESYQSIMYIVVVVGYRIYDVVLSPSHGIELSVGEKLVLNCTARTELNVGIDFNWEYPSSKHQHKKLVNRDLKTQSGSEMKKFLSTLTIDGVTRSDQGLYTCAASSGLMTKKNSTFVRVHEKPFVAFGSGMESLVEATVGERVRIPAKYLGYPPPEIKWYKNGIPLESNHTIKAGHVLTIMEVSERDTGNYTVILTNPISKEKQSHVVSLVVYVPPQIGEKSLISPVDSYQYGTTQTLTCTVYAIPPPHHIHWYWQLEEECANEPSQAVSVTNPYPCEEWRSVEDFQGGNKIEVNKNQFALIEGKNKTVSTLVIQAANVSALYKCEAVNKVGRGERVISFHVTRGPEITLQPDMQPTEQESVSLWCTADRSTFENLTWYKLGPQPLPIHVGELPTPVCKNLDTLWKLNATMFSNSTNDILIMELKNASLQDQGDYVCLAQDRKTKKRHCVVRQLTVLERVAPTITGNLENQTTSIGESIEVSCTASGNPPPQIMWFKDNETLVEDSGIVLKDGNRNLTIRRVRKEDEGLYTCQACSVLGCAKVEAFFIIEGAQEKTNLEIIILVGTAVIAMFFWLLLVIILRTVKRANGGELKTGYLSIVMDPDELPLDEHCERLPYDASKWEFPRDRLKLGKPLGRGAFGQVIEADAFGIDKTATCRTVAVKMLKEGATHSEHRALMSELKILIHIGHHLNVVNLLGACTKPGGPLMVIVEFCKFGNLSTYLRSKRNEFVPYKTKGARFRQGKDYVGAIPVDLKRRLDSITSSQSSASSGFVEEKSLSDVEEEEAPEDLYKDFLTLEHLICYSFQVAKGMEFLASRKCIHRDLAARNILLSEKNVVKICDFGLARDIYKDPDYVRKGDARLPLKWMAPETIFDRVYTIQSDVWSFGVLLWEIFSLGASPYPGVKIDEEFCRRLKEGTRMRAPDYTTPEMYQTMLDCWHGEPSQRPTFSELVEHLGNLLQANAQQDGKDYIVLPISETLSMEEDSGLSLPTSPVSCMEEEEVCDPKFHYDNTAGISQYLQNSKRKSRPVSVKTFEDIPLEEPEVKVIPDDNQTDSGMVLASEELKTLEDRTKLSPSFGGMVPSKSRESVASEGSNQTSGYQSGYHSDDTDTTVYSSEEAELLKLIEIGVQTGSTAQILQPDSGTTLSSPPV

[3] = Reduction of COL1A1 mRNA expression in crohn's disease patient isolated ISEMF at 1 uM by RT-PCR analysis; type: functional; conditions: Homo sapiens; procedure, shortened: as §1
[4] = target: Serine/threonine-protein kinase mTOR (Homo sapiens) (UniProt P42345); assay: Inhibition of human mTOR using PHAS-1 as substrate at 1 uM measured after 20 mins at 30 degC by liquid scintillation counting method in presence of [gamma-32P]-ATP
[5] = Cytotoxicity against healthy human ISEMF assessed as cell viability at 1 uM after 72 hrs by MTT assay
Procedure, shortened: (§2)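 MTT viability in primary human HSCs or ISEMFs seeded at 2 × 10³ cells/well. Cells were exposed to compound for 72 h, then to MTT 0.50 mg/ml for 4 h. Viability is expressed as % of the respective untreated cells. Triplicate per isolated cell batch.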

[6] = Reduction of COL1A1 mRNA expression in healthy human HSC cells at 1 uM by RT-PCR analysis; type: functional, cell-based; procedure, shortened: as §1
[7] = target: Proto-oncogene tyrosine-protein kinase Src (Homo sapiens) (UniProt P12931); assay: Inhibition of human Src using myelin basic protein as substrate at 1 uM measured after 20 mins at 30 degC by liquid scintillation counting method in presence of [gamma-32P]-ATP
Chain of Proto-oncogene tyrosine-protein kinase Src (Homo sapiens) (P12931 2-536 limits assumed): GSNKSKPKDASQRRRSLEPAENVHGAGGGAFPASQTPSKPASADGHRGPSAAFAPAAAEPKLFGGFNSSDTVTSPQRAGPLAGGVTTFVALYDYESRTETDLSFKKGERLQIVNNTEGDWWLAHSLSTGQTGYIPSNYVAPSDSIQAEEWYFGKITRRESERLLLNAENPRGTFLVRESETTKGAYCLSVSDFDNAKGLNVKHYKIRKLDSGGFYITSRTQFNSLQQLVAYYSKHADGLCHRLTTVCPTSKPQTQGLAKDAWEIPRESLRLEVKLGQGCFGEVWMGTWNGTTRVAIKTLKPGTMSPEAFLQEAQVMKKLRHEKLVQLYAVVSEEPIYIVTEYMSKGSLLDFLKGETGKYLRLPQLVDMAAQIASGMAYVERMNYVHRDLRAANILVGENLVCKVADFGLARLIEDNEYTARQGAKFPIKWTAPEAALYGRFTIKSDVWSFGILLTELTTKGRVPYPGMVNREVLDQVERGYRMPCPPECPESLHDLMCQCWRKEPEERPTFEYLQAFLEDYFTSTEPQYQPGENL

Homo sapiens [8] = organism: Homo sapiens; assay: Inhibition of human PI3K using phosphatidylinositol 4,5-diphosphate as substrate at 1 uM measured after 20 mins at 30 degC by liquid scintillation counting method in presence of [gamma-32P]-ATP
[9] = Cytotoxicity against crohn's disease patient isolated ISEMF assessed as cell viability at 1 uM after 72 hrs by MTT assay; conditions: human; procedure, shortened: as §2
[10] = Cytotoxicity against human HSC cells assessed as cell viability at 1 uM after 72 hrs by MTT assay; type: cell-based; procedure, shortened: as §2
[11] = target: Fibroblast growth factor receptor 1 (Homo sapiens) (UniProt P11362); assay: Inhibition of human FGFR1 using myelin basic protein as substrate at 1 uM measured after 20 mins at 30 degC by liquid scintillation counting method in presence of [gamma-32P]-ATP
Chain of Fibroblast growth factor receptor 1 (Homo sapiens) (P11362 22-822 limits assumed): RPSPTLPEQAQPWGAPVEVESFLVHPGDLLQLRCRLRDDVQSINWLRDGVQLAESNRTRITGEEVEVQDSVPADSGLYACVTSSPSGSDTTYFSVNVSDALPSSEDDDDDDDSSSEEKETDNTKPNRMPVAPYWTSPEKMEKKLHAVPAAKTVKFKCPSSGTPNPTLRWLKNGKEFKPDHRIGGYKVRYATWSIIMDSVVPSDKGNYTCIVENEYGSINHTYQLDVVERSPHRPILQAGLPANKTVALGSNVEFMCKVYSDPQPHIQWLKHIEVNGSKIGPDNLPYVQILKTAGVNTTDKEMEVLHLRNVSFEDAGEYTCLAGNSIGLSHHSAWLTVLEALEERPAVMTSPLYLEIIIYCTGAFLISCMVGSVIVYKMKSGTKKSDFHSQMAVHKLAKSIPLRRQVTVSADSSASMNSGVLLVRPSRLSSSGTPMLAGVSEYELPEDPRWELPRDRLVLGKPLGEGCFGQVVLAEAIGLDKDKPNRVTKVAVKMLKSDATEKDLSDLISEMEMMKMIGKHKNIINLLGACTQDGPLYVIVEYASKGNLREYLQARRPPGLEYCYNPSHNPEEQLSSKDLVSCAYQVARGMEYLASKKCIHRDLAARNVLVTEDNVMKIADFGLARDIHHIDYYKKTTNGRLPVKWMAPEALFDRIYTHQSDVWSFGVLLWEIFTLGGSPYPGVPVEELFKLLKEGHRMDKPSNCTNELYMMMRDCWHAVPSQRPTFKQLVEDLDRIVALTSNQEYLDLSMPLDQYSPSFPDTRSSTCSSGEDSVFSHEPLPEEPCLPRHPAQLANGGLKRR

[12] = target: Platelet-derived growth factor receptor beta (Homo sapiens) (UniProt P09619); assay: Inhibition of human PDGFR-beta at 1 uM measured after 20 mins at 30 degC by liquid scintillation counting method in presence of [gamma-32P]-ATP
Chain of Platelet-derived growth factor receptor beta (Homo sapiens) (P09619 whole entry): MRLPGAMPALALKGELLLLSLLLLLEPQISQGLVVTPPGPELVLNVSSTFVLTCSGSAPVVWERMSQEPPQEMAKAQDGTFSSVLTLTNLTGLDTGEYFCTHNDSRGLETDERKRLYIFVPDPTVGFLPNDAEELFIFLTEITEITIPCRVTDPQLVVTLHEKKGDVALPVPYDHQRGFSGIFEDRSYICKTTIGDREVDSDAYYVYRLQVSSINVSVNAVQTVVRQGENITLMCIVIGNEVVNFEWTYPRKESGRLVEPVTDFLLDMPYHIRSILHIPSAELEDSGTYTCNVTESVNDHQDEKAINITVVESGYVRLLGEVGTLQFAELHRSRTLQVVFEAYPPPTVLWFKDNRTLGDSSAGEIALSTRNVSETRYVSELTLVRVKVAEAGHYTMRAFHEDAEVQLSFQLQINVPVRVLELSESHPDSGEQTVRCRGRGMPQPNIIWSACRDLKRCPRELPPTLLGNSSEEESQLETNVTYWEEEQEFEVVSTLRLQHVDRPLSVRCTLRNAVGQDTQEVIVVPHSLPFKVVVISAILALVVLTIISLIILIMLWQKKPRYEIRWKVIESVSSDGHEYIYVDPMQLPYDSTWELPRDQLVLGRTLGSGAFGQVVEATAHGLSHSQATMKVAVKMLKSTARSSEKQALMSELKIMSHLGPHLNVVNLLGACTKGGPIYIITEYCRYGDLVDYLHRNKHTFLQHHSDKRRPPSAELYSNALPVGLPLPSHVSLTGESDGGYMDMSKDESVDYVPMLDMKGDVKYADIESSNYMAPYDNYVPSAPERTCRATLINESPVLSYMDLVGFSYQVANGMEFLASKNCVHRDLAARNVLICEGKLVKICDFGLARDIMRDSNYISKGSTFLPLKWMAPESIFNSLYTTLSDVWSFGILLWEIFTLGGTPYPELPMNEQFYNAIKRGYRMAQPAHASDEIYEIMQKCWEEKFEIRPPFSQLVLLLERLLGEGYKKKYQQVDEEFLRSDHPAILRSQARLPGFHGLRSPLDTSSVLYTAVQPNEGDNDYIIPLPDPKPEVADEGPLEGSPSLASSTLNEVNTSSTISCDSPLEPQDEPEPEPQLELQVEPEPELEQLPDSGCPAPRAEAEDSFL

[13] = target: Tyrosine-protein kinase ABL1 (Homo sapiens) (UniProt P00519); assay: Inhibition of human Abl1 using myelin basic protein as substrate at 1 uM measured after 20 mins at 30 degC by liquid scintillation counting method in presence of [gamma-32P]-ATP
Chain of Tyrosine-protein kinase ABL1 (Homo sapiens) (P00519 whole entry): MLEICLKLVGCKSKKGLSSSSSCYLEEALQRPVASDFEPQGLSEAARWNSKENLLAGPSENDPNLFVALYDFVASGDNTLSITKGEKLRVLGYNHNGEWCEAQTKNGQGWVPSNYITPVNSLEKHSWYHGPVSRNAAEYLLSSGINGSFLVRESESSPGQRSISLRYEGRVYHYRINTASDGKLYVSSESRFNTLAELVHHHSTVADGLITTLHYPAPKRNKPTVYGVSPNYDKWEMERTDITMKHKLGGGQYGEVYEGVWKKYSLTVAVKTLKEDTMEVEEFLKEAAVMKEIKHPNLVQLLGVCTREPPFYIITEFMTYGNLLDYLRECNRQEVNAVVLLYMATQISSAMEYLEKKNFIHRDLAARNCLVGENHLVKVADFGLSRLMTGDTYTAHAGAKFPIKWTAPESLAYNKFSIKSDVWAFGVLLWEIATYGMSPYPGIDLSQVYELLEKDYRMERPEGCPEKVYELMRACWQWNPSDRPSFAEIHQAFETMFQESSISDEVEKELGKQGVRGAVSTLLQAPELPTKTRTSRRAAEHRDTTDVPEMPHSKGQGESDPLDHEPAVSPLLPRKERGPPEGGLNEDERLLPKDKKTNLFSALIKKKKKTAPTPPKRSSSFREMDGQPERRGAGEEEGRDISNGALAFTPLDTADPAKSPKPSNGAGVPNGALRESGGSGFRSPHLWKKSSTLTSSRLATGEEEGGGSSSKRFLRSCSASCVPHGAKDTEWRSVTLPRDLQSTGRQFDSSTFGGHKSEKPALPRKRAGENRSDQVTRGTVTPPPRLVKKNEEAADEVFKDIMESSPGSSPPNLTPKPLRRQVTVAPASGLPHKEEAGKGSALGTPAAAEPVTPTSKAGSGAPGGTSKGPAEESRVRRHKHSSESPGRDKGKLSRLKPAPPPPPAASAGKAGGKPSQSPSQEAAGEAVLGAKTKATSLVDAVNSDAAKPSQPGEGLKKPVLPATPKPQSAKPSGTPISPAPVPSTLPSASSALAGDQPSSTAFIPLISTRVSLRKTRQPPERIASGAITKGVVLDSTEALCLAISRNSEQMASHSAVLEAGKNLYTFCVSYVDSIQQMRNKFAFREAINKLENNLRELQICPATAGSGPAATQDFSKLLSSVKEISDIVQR

[14] = Reduction of TIMP1 mRNA expression in crohn's disease patient isolated ISEMF at 1 uM by RT-PCR analysis; type: functional; conditions: Homo sapiens; procedure, shortened: as §1
[15] = Reduction of FN1 mRNA expression in human HSC cells at 1 uM by RT-PCR analysis; type: functional, cell-based; procedure, shortened: as §1
[16] = Reduction of FN1 mRNA expression in crohn's disease patient isolated ISEMF at 1 uM by RT-PCR analysis; type: functional; conditions: Homo sapiens; procedure, shortened: as §1
[17] = Reduction of FN1 mRNA expression in healthy human ISEMF at 1 uM by RT-PCR analysis; type: functional; procedure, shortened: as §1
[18] = Reduction of TIMP1 mRNA expression in healthy human ISEMF at 1 uM by RT-PCR analysis; type: functional; procedure, shortened: as §1
[19] = Reduction of TIMP1 mRNA expression in human HSC cells at 1 uM by RT-PCR analysis; type: functional, cell-based; procedure, shortened: as §1
Homo sapiens [20] = organism: Homo sapiens; assay: Antiproliferative activity against VEGF induced crohn's disease patient isolated ISEMF at 1 uM after 72 hrs by carboxyfluorescein diacetate succinimidyl ester dye-based FACS flow cytometric method; type: functional
Procedure, shortened: (§3)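 Primary human HSCs (from collagenase/pronase digests of non-pathological liver, Percoll gradient) or ISEMFs (from collagenase-digested gut biopsies, CD90-checked) were CFSE-loaded for 10 min at 37 °C in PBS with 0.1% BSA. Loading was quenched with 5 volumes of ice-cold medium. After 16 h, cells were washed and given compound plus 1 ng/ml VEGF for 72 h. Read-out was dye partitioning by flow cytometry, as % CFSE-positive cells. Duplicate per cell batch; mean ± SE.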

HSC = assay: Antiproliferative activity against VEGF induced human HSC cells at 1 uM after 72 hrs by carboxyfluorescein diacetate succinimidyl ester dye-based FACS flow cytometric method; type: functional, cell-based; procedure, shortened: as §3
Homo sapiens [21] = organism: Homo sapiens; assay: Antiproliferative activity against VEGF induced healthy human ISEMF at 1 uM after 72 hrs by carboxyfluorescein diacetate succinimidyl ester dye-based FACS flow cytometric method; type: functional; procedure, shortened: as §3
[22] = target: T1, MAP kinase p38 (Homo sapiens) (UniProt O15264+Q15759+Q16539+P53778); assay: Inhibition of p38 MAPK phosphorylation in human HSC cells at 1 uM after 4 hrs by western blotting analysis; type: cell-based
Procedure, shortened: (§4)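 Primary human cells were treated with compound for 4 h. Lysates were made in RIPA buffer with phosphatase and protease inhibitors and cleared by centrifugation. Proteins were run on 10% SDS-PAGE and blotted to nitrocellulose. Blots were probed for phospho-p38 MAPK with an HRP secondary and ECL detection, then reprobed for total p38 MAPK as loading control. Duplicate experiments.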

[23] = target: T1, MAP kinase p38 (Homo sapiens); assay: Inhibition of p38 MAPK phosphorylation in crohn's disease patient isolated ISEMF at 1 uM after 4 hrs by western blotting analysis; procedure, shortened: as §4

inhibition [2] [%]	inhibition [4] [%]	inhibition [7] [%]	inhibition (Homo sapiens [8]) [%]	inhibition [11] [%]	inhibition [12] [%]	inhibition [13] [%]	SMILES	Activity [1]	Activity [3]	Activity [5]	Activity [6]	Activity [9]	Activity [10]	Activity [14]	Activity [15]	Activity [16]	Activity [17]	Activity [18]	Activity [19]	further results
35	0	0	0	8	0	0	O=c1c2cc3c(cc2ncn1Cc1cccc(-c2ccccc2)c1)OCO3	Active	Active	Non-toxic	Active	Non-toxic	Non-toxic	–	–	–	–	–	–	–
35	23	0	17	18	1	0	O=C(Cn1cnc2cc3c(cc2c1=O)OCCO3)c1ccc(Br)cc1	Active	Active	Non-toxic	Active	Non-toxic	Non-toxic	–	–	–	–	–	–	–
26	1	0	0	5	0	1	O=c1c2cc3c(cc2ncn1CC(O)c1cccc(Cl)c1)OCCO3 (stereo not drawn)	inactive	inactive	Non-toxic	inactive	Non-toxic	Non-toxic	inactive	inactive	inactive	inactive	inactive	inactive	–
45	37	5	25	10	13	0	O=c1c2cc3c(cc2ncn1Cc1ccc(-c2ccccc2)cc1)OCCO3	Active	Active	Non-toxic	Active	Non-toxic	Non-toxic	–	–	–	–	–	–	–
25	10	0	0	6	4	4	O=c1c2cc3c(cc2ncn1Cc1ccc(-c2ccccc2)cc1)OCO3	–	–	–	–	–	–	–	–	–	–	–	–	–
27	17	0	7	1	45	0	O=c1c2cc3c(cc2ncn1Cc1ccc(Br)cc1)OCO3	inactive	inactive	Non-toxic	inactive	Non-toxic	Non-toxic	inactive	inactive	inactive	inactive	inactive	inactive	Activity (Homo sapiens [20]): Active; Activity (HSC): Active; Activity (Homo sapiens [21]): Active
53	17	4	0	7	1	0	COc1cc2ncn(CC(=O)c3ccc(Br)cc3)c(=O)c2cc1OC	–	–	Non-toxic	–	Non-toxic	Non-toxic	Active	Active	Active	inactive	inactive	Active	–
12	13	0	0	1	1	0	O=c1c2cc3c(cc2ncn1Cc1ccc(Br)cc1)OCCO3	–	–	–	–	–	–	–	–	–	–	–	–	–
25	25	0	0	14	0	0	COc1cc2ncn(Cc3ccc(Br)cc3)c(=O)c2cc1OC	–	–	–	–	–	–	–	–	–	–	–	–	–
31	18	0	15	11	22	0	COc1cc2ncn(Cc3cccc(Br)c3)c(=O)c2cc1OC	inactive	inactive	Non-toxic	inactive	Non-toxic	Non-toxic	inactive	inactive	inactive	inactive	inactive	inactive	–
36	2	0	35	18	4	0	O=C(Cn1cnc2cc3c(cc2c1=O)OCCO3)c1cccc(Br)c1	Active	Active	Non-toxic	Active	Non-toxic	Non-toxic	–	–	–	–	–	–	inhibition [22]: Active; inhibition [23]: Active
12	28	0	28	7	0	0	O=c1c2cc3c(cc2ncn1Cc1cccc(Br)c1)OCCO3	–	–	–	–	–	–	–	–	–	–	–	–	–
33	34	0	21	13	4	0	COc1cc2ncn(Cc3cccc(-c4ccccc4)c3)c(=O)c2cc1OC	–	–	–	–	–	–	–	–	–	–	–	–	–
–	49	16	18	31	72	25	Clc1ccc(Nc2nnc(Cc3ccncc3)c3ccccc23)cc1 [VATALANIB]	Active	Active	Toxic	Active	Toxic	Toxic	Active	Active	Active	inactive	inactive	Active	–
